Measurements from article PMC11528686 (Insect biochemistry and molecular biology, 2022).

What was measured:
PGRP3f = experiment: SPR on a Biacore T200; assay type: binding; conditions: read-out: Kd (μM), values without parentheses
Outline: (§1)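 Association and dissociation were run on a Biacore T200 with amine-coupled protein. DAP- or Lys-muramyl pentapeptide, stored at −20 °C, was flowed in HBS-EP (10 mM HEPES, 150 mM NaCl, 3 mM EDTA, 0.005% polysorbate 20) at 30 μl/min and 25 °C. Multi-concentration curves were globally fitted to 1:1 and two-state models, and Kd came from the fit with lower χ2.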

PGRP3s [1] = experiment: SPR on a Biacore T100; assay type: binding; conditions: read-out: Kd (μM), values in parentheses
Outline: (§2)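 On a Biacore T100, protein was amine-coupled and DAP- or Lys-muramyl pentapeptide, freshly prepared, was flowed in HBS-EP (10 mM HEPES, 150 mM NaCl, 3 mM EDTA, 0.005% polysorbate 20) at 30 μl/min and 25 °C. Curves at several analyte concentrations were globally fitted to 1:1 and two-state models, and the fit with lower χ2 gave Kd.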

PGRP1 [2] = molecular target: T1, PGRP1 (Manduca sexta, UniProt Q86RS6); experiment: SPR on a Biacore T100; assay type: binding; conditions: read-out: Kd (μM), values in parentheses; cited from earlier work
T1 sequence (Q86RS6 20-191): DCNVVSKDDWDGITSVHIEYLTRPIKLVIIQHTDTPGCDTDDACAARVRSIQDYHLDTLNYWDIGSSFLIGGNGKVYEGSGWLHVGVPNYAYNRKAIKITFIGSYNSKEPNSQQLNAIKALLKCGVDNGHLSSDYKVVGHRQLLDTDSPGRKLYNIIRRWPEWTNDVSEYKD

PGRP13f = experiment: SPR on a Biacore T200; assay type: binding; conditions: read-out: Kd (μM), values without parentheses
Outline: as §1

PGRP1 [3] = molecular target: T1, PGRP1; experiment: SPR on a Biacore T200; assay type: binding; conditions: read-out: Kd (μM), values without parentheses
Outline: as §1

PGRP2 = molecular target: T2, PGRP2 (Manduca sexta, UniProt D1KRK9); experiment: SPR on a Biacore T100; assay type: binding; conditions: read-out: Kd (μM), values in parentheses
T2 sequence (D1KRK9 19-196): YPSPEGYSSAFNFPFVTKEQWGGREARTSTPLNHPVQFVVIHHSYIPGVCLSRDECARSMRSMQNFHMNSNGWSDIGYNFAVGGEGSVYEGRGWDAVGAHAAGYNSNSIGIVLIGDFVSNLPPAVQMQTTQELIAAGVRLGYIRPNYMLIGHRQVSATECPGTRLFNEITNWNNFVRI
Outline: as §2

PGRP3s [4] = experiment: SPR on a Biacore T200; assay type: binding; conditions: read-out: Kd (μM), values without parentheses
Outline: as §1

PGRP4 = experiment: SPR on a Biacore T200; assay type: binding; conditions: read-out: Kd (μM), values without parentheses
Outline: as §1

PGRP5 = experiment: SPR on a Biacore T200; assay type: binding; conditions: read-out: Kd (μM), values without parentheses
Outline: as §1

PGRP12e = experiment: SPR on a Biacore T200; assay type: binding; conditions: read-out: Kd (μM), values without parentheses
Outline: as §1

[5] = tested on: proPO activation in cell-free hemolymph from naïve larvae; experiment: Elicitor-independent proPO activation in plasma from naïve larvae; assay type: biochemical, Manduca sexta; conditions: at 40 ng/μl protein, 60 min, room temperature, no bacterial elicitor
Outline: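 Naïve larval plasma (day 2, 5th instar; hemocytes removed by 5000 × g, 5 min; stored −80 °C, used within a month) was diluted ten-fold in 20 mM Tris-HCl pH 8.0, 1 mM CaCl2, 0.001% Tween-20. Plasma (5 μl) was mixed with 0–1000 ng protein (final 25 μl) and incubated 60 min. BSA served as negative control. PO was read with dopamine at A470 in kinetic mode; mean ± SD, n = 3.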

Substance | Kd (PGRP3f) | Kd (PGRP3s [1]) | Kd (PGRP1 [2]) | Kd (PGRP13f) | Kd (PGRP1 [3]) | Kd (PGRP2) | Kd (PGRP3s [4]) | Kd (PGRP4) | Kd (PGRP5) | Kd (PGRP12e) | PO activity [5]
Lys-muramyl pentapeptide (Lys-type peptidoglycan monomer) [Lys-MPP] | 29.2 µM | 64 µM | 45.6 µM | 8.77 µM | 38 µM | > 100 µM | 23.8 µM | 79.8 µM | 37.8 µM |  | 
DAP-muramyl pentapeptide (meso-diaminopimelic acid-type peptidoglycan monomer) [DAP-MPP] | 4.7 µM | 0.42 µM | 0.57 µM | 1.8 µM | 2.01 µM | 0.49 µM | 1.75 µM | 4.06 µM | 2.01 µM | 2.64 µM | 
bovine serum albumin [BSA] |  |  |  |  |  |  |  |  |  |  | 0.1 U
